Assay results published in the RNAGym collection of RNA variant scans (doi:10.1126/science.aae0568).
Fewer inactive variants are shown than the library holds.

B1: tRNA (parent)
chain: GUUCCGUUGGCGUAAUGGUAACGCGUCUCCCUCCUAAGGAGAAGACUGCGGGUUCGAGUCCCGUACGGAACG

Variants of: B1
Experiment: yeast fitness relative to wild type (ratio to wild type); higher = fitter; tRNA-Arg(CCU), competitive growth, 37 C, YPD
Procedure, shortened: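 Gene amplicons from the start population and from each of six end populations were read by 100-nucleotide paired-end sequencing. Those end populations came from pooled Saccharomyces cerevisiae strains carrying tRNA-Arg(CCU) gene variants at the native locus, competed in YPD at 37°C for 24 hours. Fitness relative to wild type was worked out from changes in genotype frequencies. Genotypes needed ≥ 100 starting reads, and estimates < 0.5 were set to 0.5.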
With GUUUCGUUGGCGUAAUGGUAAGGCGUCUGCAUCCUAAGGAGAAGACUGCGGGUUCGAGUCCCGUACGGCACG [C4U C22G C29G C31A A69C] the yeast fitness was no more than 0.5.
In the case of GUUUCGUUGGAGUAAUGGUAAUGCGUCUCCCUCCUAAGGAGUAGACUGCGGGUUCGAGUCCCGUACGGAACG [C4U C11A C22U A42U], the yeast fitness is reported as 0.577.
GUUUCGUUGGGGUAAUGGUAACGCGUCUCCCUCUUAAGGAGAAGACUGCGGGUUCGAGUCCCGUACGGAACG [C4U C11G C34U] gave a yeast fitness of 0.551.
GUUUGGUUGGCGUAAUGGUAACGCGUCUCCCUCCUAAGGAGAAGACUGCGGGUUCGAGUACCGUACGGAACG [C4U C5G C60A] gave a yeast fitness of no more than 0.5.
GUUUCGUUGGCGUAAUGGUAAGGCGUCCCCCUCCUAAGGAGAAGACUGCGGGUUCGAGCCCCGUACGGAACG [C4U C22G U28C U59C] gave a yeast fitness of no more than 0.5.
GUUUUGUUGGCGUAAUGGUAACGCGUCUCCCUCCUAAGGAGAAGACUGCGGGUUCGAGUCCCGUACGGAACG [C4U C5U] gave a yeast fitness of 1.01.
GUUUCGUUGGGGUAAUGGUAACGCGUCUCCCUCUUAAGGAGAAGACUGCGGGUUCAAGUCCCGUACGGAACG [C4U C11G C34U G56A] gave a yeast fitness of no more than 0.5.
GUUUCGUUGGUGUAAUGGUAACGCCUCUCCCUCCUAAGGAGAAGACUGCGGGUUCGAGUCCCGUACGGAACG [C4U C11U G25C] gave a yeast fitness of 0.747.
For GUUUCGUUGGCGUAAUGGUAAUGCGUCUCCCUCCUAAGGAGAAGACUGCGGGUUCGAGUCCCGUACGGAACG [C4U C22U], the yeast fitness was 0.76.
With GUUUCGUUGGCGUAAUGGUAACGGGUCUCCCUCCUAGGGAGAAGACUGCGGGUUCGAGUCCCGUACGGAACG [C4U C24G A37G] the yeast fitness was 0.567.
For GUUUCGUUGGCGUAAUGGUAACGGGUCUCCCUCAUAAGGAGAAGCCUGCGGGUUCAAGUCACGUCCGGCGCG [C4U C24G C34A A45C G56A C61A A65C A69C A70G], the yeast fitness was 0.597.
Work on GUUUCGUUGGUGUAAUGGUAACGCGUCUCCCUCCUAAGGAGAUGACUGCGGGUUGGAGUCCCGUACGGAACG [C4U C11U A43U C55G] yielded a yeast fitness of no more than 0.5.
With GUUUGGUUGGCGUAAUGGUAACGCGUCUCCCUCUUAAGGAGAAGACUGCGGGUACGAGUCCCGUACGGAACG [C4U C5G C34U U54A] the yeast fitness was no more than 0.5.
For GUUUCGUUGGAGUAAUGGUAACGCGUCUCCCUCCUAAGGAGAAGAUUGCGGGUUCGAGCCCCGUACGGAACG [C4U C11A C46U U59C], the yeast fitness was no more than 0.5.
With GUUUCGUUGGGGUAAUGGUAACGCGUCUUCCUCCUAAGGAGAAGACUGCGGGUUCGAGUCCUGUACCGAACG [C4U C11G C29U C62U G67C] the yeast fitness was no more than 0.5.
For GUUUGGUUGGCGUAAUGGUAACGCGUCCCCCUCCUAAGGAGAAGACUGCGGGUUCGAGUCCCGUACCGAACG [C4U C5G U28C G67C], the yeast fitness was 0.909.
For GUUUCGUUGGUGUAAUGGUAACGCGUCUCGCUCCUAAGGAGAAGACUGCGGGUUCGAGUCCCGUACGGAACG [C4U C11U C30G], the yeast fitness was no more than 0.5.
For GUUUCGUUGGUGUAAUGGUAACGCGUCUCCCUCCUAAGGAGAACACUGUGGGUUCGAGUCCCGUACGGAUCG [C4U C11U G44C C49U A70U], the yeast fitness was no more than 0.5.
Work on GUUUCGUUGGCGUAAUGGUAAUGCGUCUCCCUCCUAAGGAGAAGGCUGCGGGUUCGAGUCCCGUAGGGAACG [C4U C22U A45G C66G] yielded a yeast fitness of no more than 0.5.
GUUUGGUUGGCAUUAUGGUAACGCGUCUCCCUCCUAAGGAGAAGACUGCGGGUACGUGUCCCGUACGGAACG [C4U C5G G12A A14U U54A A57U] showed a yeast fitness of no more than 0.5.
Work on GUUUGGUUAGCGUAAUGGUAACGCGUCUCCCUCCUAAGGAGAAGACUGCGCGUUCGAGUCCCGUACGGAACG [C4U C5G G9A G51C] yielded a yeast fitness of no more than 0.5.
GUUUUGUUGGCGUCAUGGUAACGCGUCUCCCUCCUAAGGAGAAGACUGCGGGUUCGAGUCCCGUACGAAACG [C4U C5U A14C G68A] gave a yeast fitness of no more than 0.5.
For GUUUCGUUGGUGUAAUGGUAACGCGUCUCCCUCCUAAGGAGAAGUCUGCGGGUUCGUGUCCCGUACGGAACG [C4U C11U A45U A57U], the yeast fitness was 0.655.
GUUUCGUUGGCGUAAUGGUAAUACGUCUCCCUCCUAAGGAGAAGACUGCGGGUUCGAGUCCCGUACGGAACG [C4U C22U G23A] showed a yeast fitness of no more than 0.5.
For GUUUCGUUGGCGUAAUGGUAAGGCGUCUCCCUCCUAAGGAGAAGACUGCGGGUUCGAGCCCCGUACGGAACG [C4U C22G U59C], the yeast fitness was 0.712.
For GUUUCGUUGGAGUAAUGGUAACGCGUCUCCCUCCUACGGAGAAGACUGCGGGUUCGAGUCCCGUCCGGAACG [C4U C11A A37C A65C], the yeast fitness was no more than 0.5.
GUUUCGUUGGUGUAAUGGUAAGGCGUCUCCCUCCUAAGGAGAAGUCUGCGGGUUCGAGUCCCGUACGGAACG [C4U C11U C22G A45U] gave a yeast fitness of no more than 0.5.
Variant GUUUCGUUGGCGUAAUGGUAAUGCGUCUCCCUCCUAAGGAGAAGACUGCGGGUUCGAGUCCUGUACGGAACG [C4U C22U C62U] has a yeast fitness of 0.62.
For GUUUCGUUGGCGUAAUGGUAAGGCGUCACCCUCCUUAGGAGAAGACUGCGGGUUGGAGUCCUGUACGGAACG [C4U C22G U28A A36U C55G C62U], the yeast fitness was no more than 0.5.
With GUUUCGUUGGCGUAAUGGUAACGAGUCUCCCUCCUAAGGAGAAGACUGCGGGUUCGUGUACCGUACGCAACG [C4U C24A A57U C60A G68C] the yeast fitness was no more than 0.5.
Work on GUUUCGUUGGCGUAAUGGUAAUGCGUUUCCCUCCUAAGGAGAAGACUGCGGGUUCGACUCCCGUACGGAACG [C4U C22U C27U G58C] yielded a yeast fitness of no more than 0.5.
Work on GUUUCGUUGGUGUAAUGGUAACGCGUCUCCCUCCUAAGGAGAACACUGCGGGUUCGAGUCCCGUACGGAACG [C4U C11U G44C] yielded a yeast fitness of 0.702.
For GUUUCGUUGGCGUAAUGGUAAGGCGUCACCCUCCUUAGGAGAAGACUGCGGGUUCGAGUCCCGUUCGGAACG [C4U C22G U28A A36U A65U], the yeast fitness was no more than 0.5.
For GUUUCGUUGGGGUAAUGGUAACGCGUCUUCCUCCUAAGGAGAAGACUGCGGGUUCGAGGCCCGUACGGAACG [C4U C11G C29U U59G], the yeast fitness was no more than 0.5.
In the case of GUUUCGUUGGCGUAAUGGUAACGAGUCUCGCUCCUAAGGAGAAGACUGCGGGUUCGAGUCCCGUUAGGAACG [C4U C24A C30G A65U C66A], the yeast fitness is reported as no more than 0.5.
GUUUCGUUGGAAUAAUGGUAACGCGUCUCCCUCCUAAGGAGUAGACUGUGAGUUCGAGUCCCGUACGGAACG [C4U C11A G12A A42U C49U G51A] gave a yeast fitness of no more than 0.5.
Variant GUUUCGUUGGGGUAAUGGUAACGCGUCUCCCUCUUAAGGAGAAGACUGCGGGUUUGAGUCCCGUACGGAACG [C4U C11G C34U C55U] has a yeast fitness of no more than 0.5.
